Laboratory results as given in ChEMBL document CHEMBL1131046, “Substituted salicylanilides as inhibitors of two-component regulatory systems in bacteria” (J Med Chem, 1998).
Values after ≈ are worked out from the molar mass of the structure shown. Active and inactive are the calls of the source. No cut-off for these calls is given here.

Experiments:
[1] = biological target: T1, KinA/Spo0F (sporulation kinase A/sporulation initiation phosphotransferase F) (Bacillus subtilis (strain 168), UniProt P06628+P16497); assay: Inhibition of autophosphorylation of the two-component signal transduction system kinase was measured using the KinA/Spo0F regulatory system of Bacillus subtilis.; type: functional
T1 sequence (P06628 whole entry): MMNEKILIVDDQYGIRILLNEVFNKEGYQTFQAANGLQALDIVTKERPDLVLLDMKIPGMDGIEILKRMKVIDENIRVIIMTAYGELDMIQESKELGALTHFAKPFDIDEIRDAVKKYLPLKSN
T1 sequence (P16497 whole entry): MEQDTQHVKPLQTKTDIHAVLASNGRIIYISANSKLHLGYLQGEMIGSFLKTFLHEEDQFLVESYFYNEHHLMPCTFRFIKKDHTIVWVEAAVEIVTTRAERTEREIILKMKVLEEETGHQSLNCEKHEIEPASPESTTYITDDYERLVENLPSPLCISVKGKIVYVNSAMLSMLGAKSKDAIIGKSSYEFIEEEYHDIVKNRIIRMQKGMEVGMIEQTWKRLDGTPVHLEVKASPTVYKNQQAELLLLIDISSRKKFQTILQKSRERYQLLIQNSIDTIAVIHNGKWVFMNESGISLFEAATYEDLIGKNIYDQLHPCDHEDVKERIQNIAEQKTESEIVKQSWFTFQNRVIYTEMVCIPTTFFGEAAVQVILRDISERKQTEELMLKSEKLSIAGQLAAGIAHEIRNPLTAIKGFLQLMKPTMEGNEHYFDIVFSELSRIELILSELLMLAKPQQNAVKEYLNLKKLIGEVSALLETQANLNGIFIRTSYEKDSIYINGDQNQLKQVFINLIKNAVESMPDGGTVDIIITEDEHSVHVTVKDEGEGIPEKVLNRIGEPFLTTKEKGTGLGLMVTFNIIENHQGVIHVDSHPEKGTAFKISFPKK

Enterococcus faecium = assay: Minimum inhibitory activity against Enterococcus faecium OC3312.; type: functional
Procedure, shortened: (§1)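 MIC by NCCLS broth microdilution. Strains are ATCC and clinical isolates, including methicillin-resistant S. aureus.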

Enterococcus faecalis [2] = assay: Minimum inhibitory activity against Enterococcus faecalis OC3041.; type: functional; procedure, shortened: as §1
Enterococcus faecalis [3] = assay: Percentage of specific activity relative to untreated control at a concentration allowing 80% growth.; type: functional
Procedure, shortened: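 OD600 is followed every 30 min. Luciferase RLU/OD600 is measured 2 h after induction. The value is specific activity as a percentage of untreated control, taken at the compound concentration allowing 80% growth.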

Enterococcus faecalis [4] = assay: Activity of the VanS/VanR TCS in Enterococcus faecalis OC3364; + indicate decrease of the luciferase specific activity relative to an untreated control; type: functional, organism-based
Procedure, shortened: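 Reporter assay in Enterococcus faecalis OC3364 (from JH2) carrying vanR vanS and a Φ(vanH-luc) fusion on separate plasmids. […] OD600 is read every 30 min. At 2 h cells are lysed and luciferase RLU is read with ATP, coenzyme A and luciferin. Specific activity = RLU/OD600, compared with an untreated control.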

Staphylococcus aureus [5] = assay: Minimum inhibitory activity against Staphylococcus aureus ATCC 29213.; type: functional; procedure, shortened: as §1
Staphylococcus aureus [6] = assay: Minimum inhibitory activity against Staphylococcus aureus MRSA OC2089.; type: functional; procedure, shortened: as §1
Enterococcus faecalis [7] = assay: Activity of the VanS/VanR TCS in Enterococcus faecalis OC3364; +{i} indicate induced overexpression of luciferase specific activity; type: functional, organism-based
Procedure, shortened: (§2)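 E. faecalis OC3364 (JH2-derived) carries vanR vanS and a vanH-luc fusion on separate plasmids. […] OD600 was read every 30 min. At 2 h, cells were lysed by 10 min shaking in an equal volume of Genepol X-80 mix. Luciferase RLU was read with ATP, coenzyme A and luciferin. Specific activity (RLU/OD600) was compared with an untreated control.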

Staphylococcus aureus [8] = assay: Minimum inhibitory activity against methicillin resistant Staphylococcus aureus (MRSA) OC2089.; type: functional
Procedure, shortened: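 Broth microdilution MIC following NCCLS methods for aerobically growing bacteria.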

Enterococcus faecalis [9] = assay: Activity of the VanS/VanR TCS in Enterococcus faecalis OC3364; +{i} indicate induced over-expression of luciferase specific activity; type: functional, organism-based; procedure, shortened: as §2
Enterococcus faecalis [10] = assay: Activity of the VanS/VanR TCS in Enterococcus faecalis OC3364; -{i} indicate over-expression of luciferase in both strains; type: functional, organism-based; procedure, shortened: as §2

SMILES | IC50 [1] [µM] | MIC (Enterococcus faecium) [mg/L] | MIC (Enterococcus faecalis [2]) [mg/L] | MIC (Staphylococcus aureus [5]) [mg/L] | MIC (Staphylococcus aureus [8]) [mg/L] | other results
COc1cc(OC)c(O)c(C(=O)Nc2cc(Cl)c(C(C#N)c3ccc(Cl)cc3)cc2C)c1 (stereo not drawn) | 250 |  |  |  |  | 
COc1cc(OC)c(O)c(C(=O)Nc2ccc(Cl)c(Cl)c2)c1 | > 500 |  |  |  |  | 
Cc1cc(C(C#N)c2ccc(Cl)cc2)c(Cl)cc1NC(=O)c1cc(C(C)(C)C)cc(C(C)(C)C)c1O (stereo not drawn) | > 500 |  |  |  |  | 
O=C(Nc1ccc(Cl)c(Cl)c1)c1cccc(O)c1O | 9.5 | 32 (≈ 107 µM) | 8 (≈ 26.8 µM) | 8 (≈ 26.8 µM) |  | AG80 (Enterococcus faecalis [3]): 48%; Activity (Enterococcus faecalis [4]): Active; MIC (Staphylococcus aureus [6]): 8 mg/L (≈ 26.8 µM)
CN[C@H](CC(C)C)C(=O)N[C@H]1C(=O)N[C@@H](CC(N)=O)C(=O)N[C@H]2C(=O)N[C@H]3C(=O)N[C@H](C(=O)N[C@H](C(=O)O)c4cc(O)cc(O)c4-c4cc3ccc4O)[C@H](O)c3ccc(c(Cl)c3)Oc3cc2cc(c3O[C@@H]2O[C@H](CO)[C@@H](O)[C@H](O)[C@H]2O[C@H]2C[C@](C)(N)[C@H](O)[C@H](C)O2)Oc2ccc(cc2Cl)[C@H]1O [VANCOMYCIN] |  | > 128 |  |  |  | 
O=C(Nc1ccc(Cl)c(Cl)c1)c1cc(C(F)(F)F)cc(C(F)(F)F)c1O | 27 | 2 (≈ 4.78 µM) | 2 (≈ 4.78 µM) | 1 (≈ 2.39 µM) | 1 (≈ 2.39 µM) | Activity (Enterococcus faecalis [7]): Active
Cc1cc(C(CN)c2ccc(Cl)cc2)c(Cl)cc1NC(=O)c1cc(I)cc(I)c1O (stereo not drawn) | 86 |  |  |  |  | 
Cc1cc(C(C#N)c2ccc(Cl)cc2)c(Cl)cc1NC(=O)c1cc(Cl)ccc1O (stereo not drawn) | > 500 |  |  |  |  | 
Cc1cc(C(C#N)c2ccc(Cl)cc2)c(Cl)cc1NC(=O)c1cc(C(F)(F)F)ccc1O (stereo not drawn) | 19 | 1 (≈ 2.09 µM) | 1 (≈ 2.09 µM) | 1 (≈ 2.09 µM) | 1 (≈ 2.09 µM) | AG80 (Enterococcus faecalis [3]): 95%
O=C(Nc1ccc(Cl)cc1)c1cc(Cl)cc(Cl)c1O | 185 |  |  |  |  | 
Cc1cc(C(C#N)c2ccc(Cl)cc2)c(Cl)cc1NC(=O)c1cccc(O)c1O (stereo not drawn) | 2.8 | 16 (≈ 37.4 µM) | 16 (≈ 37.4 µM) | 16 (≈ 37.4 µM) |  | AG80 (Enterococcus faecalis [3]): 66%; Activity (Enterococcus faecalis [4]): Active; MIC (Staphylococcus aureus [6]): 16 mg/L (≈ 37.4 µM)
Cc1cc(C(C#N)c2ccc(Cl)cc2)c(Cl)cc1NC(=O)c1cc(Cl)cc(Cl)c1O (stereo not drawn) | 4.8 | 2 (≈ 4.17 µM) | 2 (≈ 4.17 µM) | 1 (≈ 2.08 µM) |  | Activity (Enterococcus faecalis [9]): Active; MIC (Staphylococcus aureus [6]): 1 mg/L (≈ 2.08 µM)
O=C(Nc1ccc(Cl)c(Cl)c1)c1cc(C(F)(F)F)ccc1O | > 500 |  |  |  |  | 
Cc1onc(-c2ccccc2)c1C(=O)N[C@@H]1C(=O)N2[C@@H]1SC(C)(C)[C@@H]2C(=O)O [OXACILLIN] |  | > 64 | 16 (≈ 39.9 µM) | 0.25 (≈ 0.623 µM) |  | MIC (Staphylococcus aureus [6]): > 64 mg/L
Cc1cc(C(C#N)c2ccc(Cl)cc2)c(Cl)cc1NC(=O)c1cc(C(F)(F)F)cc(C(F)(F)F)c1O (stereo not drawn) | 9 |  |  |  |  | 
Cc1cc(C(C#N)c2ccc(Cl)cc2)c(Cl)cc1NC(=O)c1cc(I)cc(I)c1O (stereo not drawn) [CLOSANTEL] | 3.8 | 1 (≈ 1.51 µM) | 0.12 (≈ 0.181 µM) | 2 (≈ 3.02 µM) | 1 (≈ 1.51 µM) | AG80 (Enterococcus faecalis [3]): 100%
O=C(Nc1ccc(Cl)c(C(F)(F)F)c1)c1cc(Cl)cc(Cl)c1O | 50 | 1 (≈ 2.6 µM) | 0.5 (≈ 1.3 µM) | 0.5 (≈ 1.3 µM) | 0.25 (≈ 0.65 µM) | Activity (Enterococcus faecalis [10]): inactive
O=C(Nc1ccccc1)c1cc(Cl)cc(Cl)c1O | > 500 | 32 (≈ 113 µM) | 64 (≈ 227 µM) | 1 (≈ 3.54 µM) | 4 (≈ 14.2 µM) | 
Cc1cc(C(=O)c2ccc(Cl)cc2)c(Cl)cc1NC(=O)c1cc(I)cc(I)c1O | > 500 |  |  |  |  | 
COc1ccc(NC(=O)c2cc(Cl)cc(Cl)c2O)cc1 | > 500 |  |  |  |  | 
O=C(Nc1ccc([N+](=O)[O-])cc1)c1cc(Cl)cc(Cl)c1O | > 500 | > 64 | > 32 | 4 (≈ 12.2 µM) |  | MIC (Staphylococcus aureus [6]): 4 mg/L (≈ 12.2 µM)
CC(C)(C)c1ccc(NC(=O)c2cc(Cl)cc(Cl)c2O)cc1 | 67 | 4 (≈ 11.8 µM) | 8 (≈ 23.7 µM) | 2 (≈ 5.91 µM) | 2 (≈ 5.91 µM) | Activity (Enterococcus faecalis [10]): inactive
O=C(Nc1ccc(Cl)c(Cl)c1)c1cc(Cl)cc(Cl)c1O [3,3',4',5-TETRACHLOROSALICYLANILIDE] |  | 1 (≈ 2.85 µM) | 0.5 (≈ 1.42 µM) | 0.5 (≈ 1.42 µM) | 0.25 (≈ 0.712 µM) | Activity (Enterococcus faecalis [7]): Active
CC(C)(C)c1cc(C(=O)Nc2ccc(Cl)c(Cl)c2)c(O)c(C(C)(C)C)c1 | > 500 |  |  |  |  | 
O=C(Nc1ccc(Cl)c(Cl)c1)c1cc(I)cc(I)c1O | 21 | 0.5 (≈ 0.936 µM) | 0.5 (≈ 0.936 µM) | 1 (≈ 1.87 µM) | 0.25 (≈ 0.468 µM) | Activity (Enterococcus faecalis [7]): Active
O=C(Nc1ccc(Cl)c(Cl)c1)c1cc(Cl)ccc1O | > 500 |  |  |  |  | 
